As a reminder, the IC50 is the concentration at which inhibition is half-maximal. As a reminder, the Ki is a measure of affinity in units of concentration, obtained from inhibition or displacement.

Active and inactive are the calls of the source. The calls are words filed in the database; no cut-off is given here.

The target in data set [1] is T1, Glycogen synthase kinase-3 beta (Homo sapiens, UniProt P49841). The data set can be described thus: Inhibition of human recombinant GSK3-beta at 1 uM by ELISA. The essentials:
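Recombinant human GSK3β (500 ng) with human tau-441 (1 μg) as substrate, in a 20 μL reaction with 10× kinase buffer stock (200 mM Tris-HCl pH 7.4, 100 mM MgCl2, 5 mM DTT) and ATP added from a 100 μM stock. Incubated 30 °C for 45 min. Phospho-tau pS396 measured by immunoassay at A450. Controls were DMSO and no-ATP.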
(In general: An ELISA detects its analyte on a solid surface through an enzyme-linked reagent.)
Target sequence in this assay (P49841 whole entry, looked up): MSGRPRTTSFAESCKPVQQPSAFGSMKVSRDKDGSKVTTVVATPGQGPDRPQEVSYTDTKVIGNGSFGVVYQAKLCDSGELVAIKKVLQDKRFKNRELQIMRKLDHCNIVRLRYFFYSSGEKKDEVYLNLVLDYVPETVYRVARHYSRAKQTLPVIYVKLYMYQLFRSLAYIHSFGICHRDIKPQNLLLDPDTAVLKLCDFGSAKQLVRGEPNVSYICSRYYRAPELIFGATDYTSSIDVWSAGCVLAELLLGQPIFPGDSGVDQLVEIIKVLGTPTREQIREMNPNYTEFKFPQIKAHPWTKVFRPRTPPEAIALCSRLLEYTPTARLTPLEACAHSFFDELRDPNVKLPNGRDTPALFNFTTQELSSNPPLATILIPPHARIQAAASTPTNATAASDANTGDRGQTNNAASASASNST

Data set [2] can be described thus: Toxicity in Zebrafish embryos assessed as induction of eyeless phenotype during gastrulation at 25 uM after 3 days. Format: tissue-based, Danio rerio, Embryo. Particulars: in vivo, 72 h. The method, boiled down:
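FLK-1:EGFP transgenic zebrafish embryos, six per well in 200 μL Holtfreter's buffer. Compound added at dome stage and embryos kept in compound solution up to 7 days. Heads examined at 1 and 3 dpf for eye phenotype. LiCl comparison: 0.3 M for 10 min, then buffer.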

Data set [3] addresses T1, Glycogen synthase kinase-3 beta. The data set can be described thus: Inhibition of human recombinant GSK3-beta. The method, boiled down:
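10× kinase buffer stock was 200 mM Tris-HCl pH 7.4, 100 mM MgCl2, 5 mM DTT; ATP added from a 100 μM stock. Incubated 30 °C for 45 min. Tau pS396 read by immunoassay at A450. DMSO and no-ATP controls were run. IC50 taken from activity curves.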
Target sequence in this assay (P49841 whole entry): as the sequence (P49841 whole entry, looked up) above

The target in data set [4] is Cyclin-dependent kinase 4/cyclin D1 (Homo sapiens, UniProt P11802). Nature of the data set: Inhibition of human CDK4/cyclin D1 by ELISA. Format: protein-complex assay.
Cyclin-dependent kinase 4/cyclin D1, sequence (P11802 whole entry): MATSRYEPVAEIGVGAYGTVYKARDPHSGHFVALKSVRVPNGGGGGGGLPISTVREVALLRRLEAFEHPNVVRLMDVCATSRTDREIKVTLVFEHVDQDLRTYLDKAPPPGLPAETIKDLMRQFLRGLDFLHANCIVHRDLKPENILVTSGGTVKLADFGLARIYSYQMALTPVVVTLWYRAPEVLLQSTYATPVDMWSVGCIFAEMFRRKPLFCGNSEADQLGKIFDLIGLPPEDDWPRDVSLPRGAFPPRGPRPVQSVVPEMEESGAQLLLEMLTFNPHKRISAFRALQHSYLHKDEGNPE
Cyclin-dependent kinase 4/cyclin D1, sequence (P24385 whole entry, further chain): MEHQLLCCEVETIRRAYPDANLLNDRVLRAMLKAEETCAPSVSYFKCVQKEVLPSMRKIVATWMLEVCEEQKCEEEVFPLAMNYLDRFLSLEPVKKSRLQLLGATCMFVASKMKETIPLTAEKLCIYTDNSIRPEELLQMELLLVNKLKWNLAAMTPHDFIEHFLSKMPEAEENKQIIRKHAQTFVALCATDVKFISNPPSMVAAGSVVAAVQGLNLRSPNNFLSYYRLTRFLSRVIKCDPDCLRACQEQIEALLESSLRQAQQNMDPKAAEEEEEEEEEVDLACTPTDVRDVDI
In data set [5] the target is T1, Glycogen synthase kinase-3 beta. The data set can be described thus: Inhibition of human recombinant GSK3-beta at 1 uM by ATP competitive assay. The essentials:
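Recombinant human GSK3β (60 ng) with tau-441 (400 ng) in 10× buffer stock (200 mM Tris-HCl pH 7.4, 100 mM MgCl2, 5 mM DTT). Inhibitor at 1 μM final, ATP varied, 20 μL, 30 °C for 45 min. Tau pS396 measured by immunoassay at A450. Activity (% of control) versus [ATP] fitted to a simple competitive-inhibition equation to give apparent Ki.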
Target sequence in this assay (P49841 whole entry): as the sequence (P49841 whole entry, looked up) above

In data set [6] the target is Cyclin-dependent kinase 2/cyclin A (Homo sapiens, UniProt P24941). The data set can be described thus: Inhibition of human CDK2/Cyclin A by ELISA. Format: protein-complex assay.

As for `COC(=O)c1cccc2c3c(c(C(C)C)cc12)C(=O)NC3=O`, the result in data set [1] was Active.
Same read-out and setting: for `COC(=O)c1ccc2c3c(c(C)c(C)c2c1)C(=O)NC3=O` the value was “Active”; for `COC(=O)c1ccc2cc(C)c3c(c2c1)C(=O)NC3=O`, “Active”; for `COC(=O)c1cccc2c3c(c(C)cc12)C(=O)NC3=O`, “Active”.
On the same count and under the same terms, for `Cc1cc2ccccc2c2c1C(=O)NC2=O` the value was “Active”.
For the compound `CCc1cc2c(C(=O)OC)cccc2c2c1C(=O)NC2=O`, the outcome in data set [1] was Active.
Same read-out and setting: for `COC(=O)c1ccc2c3c(c(CC(C)OCc4ccccc4)cc2c1)C(=O)NC3=O` (stereo not drawn) the value was “Active”.
Regarding `COc1cc2c(C)cc3c(c2cc1OC)C(=O)NC3=O`, the result in data set [2] was Active. The figures for the IC50 in data set [3], in data set [4] and in data set [6] were 270 nM, 16000 nM and 787 nM, respectively. The Ki in data set [5] was determined as 259 nM. In addition, the result in data set [1] was Active.
As to `COC(=O)c1ccc2cc(CC(C)C)c3c(c2c1)C(=O)NC3=O`, the result in data set [1] was Active.
Still for that read-out and setting: for `COC(=O)c1ccc2cc(C(C)C)c3c(c2c1)C(=O)NC3=O` the value was “Active”; for `Cc1cc2ccc(Cl)cc2c2c1C(=O)NC2=O`, “Active”.
On to `COC(=O)c1ccc2c3c(c(CC(C)O)cc2c1)C(=O)NC3=O` (stereo not drawn), for which the outcome in data set [1] was Active.
Take `CCc1cc2c(c3cc(OC)c(OC)cc13)C(=O)NC2=O`: the Activity entry in data set [2] is recorded as “Not Active”. Besides, the IC50 was 92 nM in data set [3] and 19000 nM in data set [4]. Moreover, the result in data set [1] was Active.
In the case of `COC(=O)c1ccc2c3c(c(CCO)cc2c1)C(=O)NC3=O`, the result in data set [1] was Active.
For `COC(=O)c1cccc2c3c(c(CC(C)C)cc12)C(=O)NC3=O`, the figures for the IC50 in data set [3] and in data set [4] were 486 nM and 6000 nM, respectively. In data set [1], the result was Active.
On to `COC(=O)c1ccc2c3c(c(C(C)C)cc2c1)C(=O)NC3=O`, for which the outcome in data set [1] was Active.
Still for that read-out and setting: the result for `CCc1cc2cc(C(=O)OC)ccc2c2c1C(=O)NC2=O` reads “Active”.
Consider `Cn1cc(C2=C(c3ccc(Cl)cc3Cl)C(=O)NC2=O)c2ccccc21` [SB-216763], for which the Activity entry in data set [2] is listed as “Not Active”. Besides, the values for the IC50 in data set [4] and in data set [6] were 32000 nM and 269 nM, respectively. Moreover, the outcome in data set [1] was Active.
In the case of `COc1ccc2cc(C)c3c(c2c1)C(=O)NC3=O`, the outcome in data set [1] was Active.
`COC(=O)c1cccc2c3c(c(C)c(C)c12)C(=O)NC3=O`: in data set [1], the result was Active.
Still for that read-out and setting: the result for `CCc1cc2ccc(C(=O)OC)cc2c2c1C(=O)NC2=O` reads “Active”; that for `CCCc1cc2c(C(=O)OC)cccc2c2c1C(=O)NC2=O`, “Active”.
On the same count and under the same terms, the result for `CCc1c(C)c2c(c3cc(C(=O)OC)ccc13)C(=O)NC2=O` reads “Active”; that for `COC(=O)c1ccc2c3c(c(CC(C)C)cc2c1)C(=O)NC3=O`, “Active”.
The same measure, in the same setting: the result for `COC(=O)c1ccc2c3c(c(CCOCc4ccccc4)cc2c1)C(=O)NC3=O` reads “Active”.

These data come from ChEMBL document CHEMBL1154759, “Benzo[e]isoindole-1,3-diones as potential inhibitors of glycogen synthase kinase-3 (GSK-3). Synthesis, kinase inhibitory activity, zebrafish phenotype, and modeling of binding mode” (J Med Chem, 2010).
